Assay results as given in ChEMBL document CHEMBL4689842, “EUbOPEN Chemogenomics Library wave 1” (2021).

Test system: HEK-293T
Test: Multiplex assay against HEK293T;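 on Population Tubulin-Different-Phenotype (%): share of the cells with healthy nuclei that show this phenotype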
Type: toxicity, cell-based
Settings: human
How it was run: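 Live cells were stained at seeding with Hoechst33342, BioTracker Green Microtubule Cytoskeleton Dye, MitoTracker Red and Annexin V Alexa Fluor 680, then imaged on a CQ1 microscope at 37°C and 5% CO2 after compound addition. CellPathfinder machine-learning gating split cells into Hoechst high-intensity objects or normal cells. Normal cells were split into healthy, pyknosed or fragmented nuclei, and pyknosed cells into mitotic or apoptotic. Tubulin, mitochondrial-mass and membrane-permeability phenotypes are per cents of healthy-nucleus cells.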

[1] = 12 h, 1 µM, compound concentration 1 uM, replicate 1
[2] = 12 h, 1 µM, compound concentration 1 uM, replicate 2
[3] = 12 h, 10 µM, compound concentration 10 uM, replicate 1
[4] = 12 h, 10 µM, compound concentration 10 uM, replicate 2
[5] = 24 h, 1 µM, compound concentration 1 uM, replicate 1
[6] = 24 h, 1 µM, compound concentration 1 uM, replicate 2
[7] = 24 h, 10 µM, compound concentration 10 uM, replicate 1
[8] = 24 h, 10 µM, compound concentration 10 uM, replicate 2
[9] = 48 h, 1 µM, compound concentration 1 uM, replicate 1
[10] = 48 h, 1 µM, compound concentration 1 uM, replicate 2
[11] = 48 h, 10 µM, compound concentration 10 uM, replicate 1
[12] = 48 h, 10 µM, compound concentration 10 uM, replicate 2

C=CC(=O)Nc1cc(-n2c(=O)ccc3cnc4ccc(-c5ccc(NS(C)(=O)=O)cc5)cc4c32)ccc1C
Population Apoptotic (%) [1]: 44% | Population Fragmented Nuclei (%) [1]: 15% | Population Healthy Nuclei (%) [1]: 22% | Population Hoechst High Intensity Objects (%) [1]: 22% | Population Membrane Permeable-Phenotype (%) [1]: 0% | Population Mitochondria Different-Phenotype (%) [1]: 76% | Population Mitotic Cells (%) [1]: 55% | Population Normal (%) [1]: 77% | Population Pyknosed Nuclei (%) [1]: 62% | Population Tubulin-Different-Phenotype (%) [1]: 50% | Total Cell Count [1]: 174 | Population Apoptotic (%) [2]: 13% | Population Fragmented Nuclei (%) [2]: 13% | Population Healthy Nuclei (%) [2]: 35% | Population Hoechst High Intensity Objects (%) [2]: 5% | Population Membrane Permeable-Phenotype (%) [2]: 17% | Population Mitochondria Different-Phenotype (%) [2]: 15% | Population Mitotic Cells (%) [2]: 86% | Population Normal (%) [2]: 94% | Population Pyknosed Nuclei (%) [2]: 50% | Population Tubulin-Different-Phenotype (%) [2]: 26% | Total Cell Count [2]: 171 | Population Apoptotic (%) [3]: 50% | Population Fragmented Nuclei (%) [3]: 20% | Population Healthy Nuclei (%) [3]: 19% | Population Hoechst High Intensity Objects (%) [3]: 16% | Population Membrane Permeable-Phenotype (%) [3]: 0% | Population Mitochondria Different-Phenotype (%) [3]: 86% | Population Mitotic Cells (%) [3]: 50% | Population Normal (%) [3]: 83% | Population Pyknosed Nuclei (%) [3]: 60% | Population Tubulin-Different-Phenotype (%) [3]: 63% | Total Cell Count [3]: 184 | Population Apoptotic (%) [4]: 13% | Population Fragmented Nuclei (%) [4]: 0% | Population Healthy Nuclei (%) [4]: 40% | Population Hoechst High Intensity Objects (%) [4]: 8% | Population Membrane Permeable-Phenotype (%) [4]: 9% | Population Mitochondria Different-Phenotype (%) [4]: 34% | Population Mitotic Cells (%) [4]: 86% | Population Normal (%) [4]: 91% | Population Pyknosed Nuclei (%) [4]: 58% | Population Tubulin-Different-Phenotype (%) [4]: 42% | Total Cell Count [4]: 204 | Population Apoptotic (%) [5]: 42% | Population Fragmented Nuclei (%) [5]: 15% | Population Healthy Nuclei (%) [5]: 28% | Population Hoechst High Intensity Objects (%) [5]: 19% | Population Membrane Permeable-Phenotype (%) [5]: 15% | Population Mitochondria Different-Phenotype (%) [5]: 62% | Population Mitotic Cells (%) [5]: 57% | Population Normal (%) [5]: 80% | Population Pyknosed Nuclei (%) [5]: 55% | Population Tubulin-Different-Phenotype (%) [5]: 57% | Total Cell Count [5]: 173 | Population Apoptotic (%) [6]: 11% | Population Fragmented Nuclei (%) [6]: 9% | Population Healthy Nuclei (%) [6]: 58% | Population Hoechst High Intensity Objects (%) [6]: 3% | Population Membrane Permeable-Phenotype (%) [6]: 11% | Population Mitochondria Different-Phenotype (%) [6]: 16% | Population Mitotic Cells (%) [6]: 88% | Population Normal (%) [6]: 96% | Population Pyknosed Nuclei (%) [6]: 31% | Population Tubulin-Different-Phenotype (%) [6]: 32% | Total Cell Count [6]: 199 | Population Apoptotic (%) [7]: 48% | Population Fragmented Nuclei (%) [7]: 19% | Population Healthy Nuclei (%) [7]: 22% | Population Hoechst High Intensity Objects (%) [7]: 13% | Population Membrane Permeable-Phenotype (%) [7]: 0% | Population Mitochondria Different-Phenotype (%) [7]: 78% | Population Mitotic Cells (%) [7]: 51% | Population Normal (%) [7]: 86% | Population Pyknosed Nuclei (%) [7]: 58% | Population Tubulin-Different-Phenotype (%) [7]: 59% | Total Cell Count [7]: 194 | Population Apoptotic (%) [8]: 25% | Population Fragmented Nuclei (%) [8]: 4% | Population Healthy Nuclei (%) [8]: 56% | Population Hoechst High Intensity Objects (%) [8]: 2% | Population Membrane Permeable-Phenotype (%) [8]: 7% | Population Mitochondria Different-Phenotype (%) [8]: 30% | Population Mitotic Cells (%) [8]: 74% | Population Normal (%) [8]: 97% | Population Pyknosed Nuclei (%) [8]: 39% | Population Tubulin-Different-Phenotype (%) [8]: 57% | Total Cell Count [8]: 228 | Population Apoptotic (%) [9]: 45% | Population Fragmented Nuclei (%) [9]: 21% | Population Healthy Nuclei (%) [9]: 17% | Population Hoechst High Intensity Objects (%) [9]: 23% | Population Membrane Permeable-Phenotype (%) [9]: 3% | Population Mitochondria Different-Phenotype (%) [9]: 40% | Population Mitotic Cells (%) [9]: 54% | Population Normal (%) [9]: 76% | Population Pyknosed Nuclei (%) [9]: 60% | Population Tubulin-Different-Phenotype (%) [9]: 33% | Total Cell Count [9]: 204 | Population Apoptotic (%) [10]: 9% | Population Fragmented Nuclei (%) [10]: 7% | Population Healthy Nuclei (%) [10]: 81% | Population Hoechst High Intensity Objects (%) [10]: 6% | Population Membrane Permeable-Phenotype (%) [10]: 10% | Population Mitochondria Different-Phenotype (%) [10]: 4% | Population Mitotic Cells (%) [10]: 90% | Population Normal (%) [10]: 93% | Population Pyknosed Nuclei (%) [10]: 10% | Population Tubulin-Different-Phenotype (%) [10]: 22% | Total Cell Count [10]: 321 | Population Apoptotic (%) [11]: 52% | Population Fragmented Nuclei (%) [11]: 24% | Population Healthy Nuclei (%) [11]: 18% | Population Hoechst High Intensity Objects (%) [11]: 18% | Population Membrane Permeable-Phenotype (%) [11]: 16% | Population Mitochondria Different-Phenotype (%) [11]: 29% | Population Mitotic Cells (%) [11]: 47% | Population Normal (%) [11]: 81% | Population Pyknosed Nuclei (%) [11]: 56% | Population Tubulin-Different-Phenotype (%) [11]: 45% | Total Cell Count [11]: 204 | Population Apoptotic (%) [12]: 17% | Population Fragmented Nuclei (%) [12]: 5% | Population Healthy Nuclei (%) [12]: 79% | Population Hoechst High Intensity Objects (%) [12]: 3% | Population Membrane Permeable-Phenotype (%) [12]: 8% | Population Mitochondria Different-Phenotype (%) [12]: 6% | Population Mitotic Cells (%) [12]: 82% | Population Normal (%) [12]: 96% | Population Pyknosed Nuclei (%) [12]: 15% | Population Tubulin-Different-Phenotype (%) [12]: 27% | Total Cell Count [12]: 457
